Several values for one entry are separate records, joined by “and”; a condition that tells them apart may be missing. Equal values may be shown once.
What was measured:
[1] = tested on: Mus musculus; experiment: (§1) Antitumor efficacy against subcutaneously implanted B16 melanoma tumor in BDF1 hybrid mice, administered intraperitoneally with 10 mg/kg of compound; type: functional
Outline: (§2)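 Female BDF1 mice received 0.5 mL B16 tumor brei sc into the shaved dorsoscapular area; the brei was a 1:10 w/v dilution in HBSS from tumor passaged sc in C57BL/6 mice. Dosing was ip for 9 consecutive days once the tumor was palpable, in saline, 0.3% Klucel or 0.33% Klucel/NaHCO3. Mice were observed daily for up to 120 days. %T/C is median survival treated/control (NCI Instruction 14); active if ≥140.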

[2] = tested on: B16; experiment: (§3) Percent B16 melanoma growth inhibition at dose 10 mg/kg in mice; type: functional, Mus musculus; details: for inhibition in vivo at 10 mg/kg: Mus musculus, B16, dose 10 mg/kg; for Inhibition: dose 10 mg/kg
Outline: (§4)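 B16 brei (1:10 w/v in HBSS, 0.5 mL) was implanted sc into female BDF1 mice. Mice got ip doses for 9 consecutive days after the tumor became palpable, in saline, 0.3% Klucel or 0.33% Klucel/NaHCO3. Serial tumor diameters were measured. Inhibition = 100 − [(change in average tumor diameter, treated/control) × 100]; active if ≥25%.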

[3] = tested on: Mus musculus; experiment: as §3; type: functional; details: B16, dose 10 mg/kg; outline: as §4
[4] = tested on: B16; experiment: Percent B16 melanoma growth inhibition at dose 20 mg/kg in mice; type: functional, Mus musculus; details: for inhibition in vivo at 20 mg/kg: Mus musculus, B16, dose 20 mg/kg; outline: as §4
[5] = tested on: B16; experiment: Percent B16 melanoma growth inhibition at dose 4 mg/kg in mice; type: functional; details: Mus musculus; outline: as §4
[6] = tested on: Mus musculus; experiment: Compound was tested for increase in life span of P388 leukemia bearing mice at dose of 10 mg/Kg; Did nto increase significantly; type: functional, organism-based
[7] = tested on: Mus musculus; experiment: Compound was tested for increase in life span of P388 leukemia bearing mice at dose of 20 mg/Kg; Showed Toxicity, and weight loss; type: organism-based; details: in vivo
[8] = tested on: Mus musculus; experiment: Compound was tested for increase in life span of P388 leukemia bearing mice at dose of 40 mg/Kg; Showed Toxicity, and weight loss; type: organism-based; details: in vivo
[9] = tested on: Mus musculus; experiment: Compound was tested for increase in life span of P388 leukemia bearing mice at dose of 5 mg/Kg; Did nto increase significantly; type: functional, organism-based
[10] = tested on: Mus musculus; experiment: Antitumor efficacy against subcutaneously implanted B16 melanoma tumor in BDF1 hybrid mice, administered intraperitoneally with 20 mg/kg of compound; type: functional; outline: as §2
[11] = tested on: Mus musculus; experiment: Antitumor efficacy against subcutaneously implanted B16 melanoma tumor in BDF1 hybrid mice, administered intraperitoneally with 4 mg/kg of compound; type: functional; outline: as §2
[12] = tested on: B16; experiment: as §1; type: functional, Mus musculus; outline: as §2

| Structure (SMILES) | T/C [1] | inhibition in vivo at 10 mg/kg [2] | inhibition in vivo at 20 mg/kg [4] | other results |
| --- | --- | --- | --- | --- |
| O=C1C=C(CBr)C(=O)C(CBr)=C1 | 105% | 24% | – | – |
| O=C1C=C(CCl)C(=O)C=C1CCl | 104% | – | – | inhibition in vivo at 10 mg/kg [3]: 4% |
| CC(=O)OCC1=CC(=O)C=CC1=O | – | – | 63% | inhibition in vivo at 4 mg/kg [5]: 31%; Increase in life-span [6]: Did nto increase significantly; Increase in life-span [7]: Did nto increase significantly; Increase in life-span [8]: Did nto increase significantly; Increase in life-span [9]: Did nto increase significantly; T/C [10]: 142%; T/C [11]: 144% |
| O=C(O)CCC(=O)OCC1=CC(=O)C(CCC2=CC(=O)C(COC(=O)CCC(=O)O)=CC2=O)=CC1=O | – | – | – | T/C ([1]; 10 mg/kg): 123% and 106% |
| O=C1C=C(CO)C(=O)C(CO)=C1 | 90% | 19% | 36% | T/C [10]: 171% |
| CC(=O)OCC1=CC(=O)C(CCC2=CC(=O)C(COC(C)=O)=CC2=O)=CC1=O | 129% | 16% | – | – |
| O=C1C=CC(=O)C(COC(=O)CCC(=O)O)=C1 | 164% | 27% | 19% | T/C [12]: 130%; T/C [10]: 115%; Inhibition [2]: 32% |
| COC1=CC(=O)C(COC(C)=O)=CC1=O | 110% | 0% | – | – |
| O=C1C=C(COC(=O)CCC(=O)O)C(=O)C(COC(=O)CCC(=O)O)=C1 | – | – | 23% | Inhibition ([4]; dose 20 mg/kg): 29%; T/C ([10]; 20 mg/kg): 110% and 130% |
| O=C1C=C(CCC2=CC(=O)C(CBr)=CC2=O)C(=O)C=C1CBr | 102% | 16% | – | – |
| O=C1C=C(CBr)C(=O)C=C1CBr | – | 20% | – | T/C ([1]; 10 mg/kg): 140% and 118%; Inhibition [2]: 30% |
| O=C(O)CCC(=O)OCC1=CC(=O)C(COC(=O)CCC(=O)O)=CC1=O | – | 38% | – | T/C ([1]; 10 mg/kg): 115% and 111%; Inhibition [2]: 19% |
| CC(=O)OCC1=CC(=O)C=C(COC(C)=O)C1=O | 100% | 13% | – | – |
